“And” between values parts separate entries of the source, which are not always exact repeats. Equal entries are not always repeated.
Test system: U2OS
Assay: Multiplex assay against U2OS
Type: toxicity, cell-based
Conditions: human
Procedure, shortened: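 Per cents of healthy-nucleus cells form the tubulin, mitochondrial-mass and membrane-permeability phenotype values. Live cells were stained at seeding with Hoechst33342, BioTracker Green Microtubule Cytoskeleton Dye, MitoTracker Red and Annexin V Alexa Fluor 680. After compound addition they were imaged on a CQ1 microscope at 37°C and 5% CO2, and CellPathfinder machine-learning gating split them into Hoechst high-intensity objects or normal cells, normal cells into healthy, pyknosed or fragmented nuclei, and pyknosed cells into mitotic or apoptotic.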

[1] = 12 h, 1 µM, compound concentration 1 uM
[2] = 12 h, 10 µM, compound concentration 10 uM
[3] = 24 h, 1 µM, compound concentration 1 uM
[4] = 24 h, 10 µM, compound concentration 10 uM
[5] = 48 h, 1 µM, compound concentration 1 uM
[6] = 48 h, 10 µM, compound concentration 10 uM

O=C(O)CCC/C=C\CC1C(O)CC(O)C1/C=C/C(O)COc1cccc(Cl)c1 (configuration not stated) [CLOPROSTENOL] was tested, and the “Population Apoptotic (%)” value [1] was 77% and 75%, the “Population Fragmented Nuclei (%)” value [1] was 30% and 11% and the “Population Healthy Nuclei (%)” value [1] was 60% and 82%. The “Population Hoechst High Intensity Objects (%)” value [1] was 3% and 0%, the “Population Membrane Permeable-Phenotype (%)” value [1] was 2% and 6% and the “Population Mitochondria Different-Phenotype (%)” value [1] was 0% and 3%. For the same compound, the “Population Mitotic Cells (%)” value [1] was 22% and 25%, the “Population Normal (%)” value [1] was 96% and 100% and the “Population Pyknosed Nuclei (%)” value [1] was 9% and 6%. The “Population Tubulin-Different-Phenotype (%)” value [1] was 1% and 2%, the “Total Cell Count” value [1] was 201 and 129 and the “Population Apoptotic (%)” value [2] was 92% and 45%. For the same compound, the “Population Healthy Nuclei (%)” value [2] was 60% and 81%, the “Population Hoechst High Intensity Objects (%)” value [2] was 2% and 0% and the “Population Membrane Permeable-Phenotype (%)” value [2] was 8% and 9%. The “Population Mitochondria Different-Phenotype (%)” value [2] was 1% and 6%, the “Population Normal (%)” value [2] was 97% and 100% and the “Population Pyknosed Nuclei (%)” value [2] was 10% and 8%. For the same compound, the “Population Tubulin-Different-Phenotype (%)” value [2] was 3%, the “Total Cell Count” value [2] was 272 and 131 and the “Population Apoptotic (%)” value [3] was 81% and 75%. The “Population Fragmented Nuclei (%)” value [3] was 24% and 15%, the “Population Healthy Nuclei (%)” value [3] was 63% and 77% and the “Population Hoechst High Intensity Objects (%)” value [3] was 1% and 0%. For the same compound, the “Population Membrane Permeable-Phenotype (%)” value [3] was 4% and 6%, the “Population Mitochondria Different-Phenotype (%)” value [3] was 2% and the “Population Mitotic Cells (%)” value [3] was 18% and 25%. The “Population Normal (%)” value [3] was 98% and 100%, the “Population Pyknosed Nuclei (%)” value [3] was 11% and 7% and the “Population Tubulin-Different-Phenotype (%)” value [3] was 2% and 4%. The “Total Cell Count” value [3] was 237 and 157, the “Population Apoptotic (%)” value [4] was 90% and 70% and the “Population Fragmented Nuclei (%)” value [4] was 23% and 11%. The “Population Healthy Nuclei (%)” value [4] was 66% and 82%, the “Population Hoechst High Intensity Objects (%)” value [4] was 2% and 0% and the “Population Membrane Permeable-Phenotype (%)” value [4] was 7% and 11%. For the same compound, the “Population Mitochondria Different-Phenotype (%)” value [4] was 2% and 4%, the “Population Mitotic Cells (%)” value [4] was 10% and 30% and the “Population Normal (%)” value [4] was 97% and 100%. For the same compound, the “Population Pyknosed Nuclei (%)” value [4] was 10% and 5%, the “Population Tubulin-Different-Phenotype (%)” value [4] was 3% and 4% and the “Total Cell Count” value [4] was 306 and 177. For the same compound, the “Population Apoptotic (%)” value [5] was 89% and 81%, the “Population Fragmented Nuclei (%)” value [5] was 20% and 11% and the “Population Healthy Nuclei (%)” value [5] was 70% and 81%. The “Population Hoechst High Intensity Objects (%)” value [5] was 1% and 0%, the “Population Membrane Permeable-Phenotype (%)” value [5] was 2% and 6% and the “Population Mitochondria Different-Phenotype (%)” value [5] was 1% and 3%. For the same compound, the “Population Mitotic Cells (%)” value [5] was 10% and 18%, the “Population Normal (%)” value [5] was 98% and 99% and the “Population Pyknosed Nuclei (%)” value [5] was 8% and 7%. For the same compound, the “Population Tubulin-Different-Phenotype (%)” value [5] was 0% and 2%, the “Total Cell Count” value [5] was 344 and 229 and the “Population Apoptotic (%)” value [6] was 91% and 84%. The “Population Fragmented Nuclei (%)” value [6] was 18% and 12%, the “Population Healthy Nuclei (%)” value [6] was 67% and 82% and the “Population Hoechst High Intensity Objects (%)” value [6] was 3% and 2%. For the same compound, the “Population Membrane Permeable-Phenotype (%)” value [6] was 6% and 10%, the “Population Mitochondria Different-Phenotype (%)” value [6] was 1% and 2% and the “Population Mitotic Cells (%)” value [6] was 8% and 15%. The “Population Normal (%)” value [6] was 96% and 97%, the “Population Pyknosed Nuclei (%)” value [6] was 14% and 5% and the “Population Tubulin-Different-Phenotype (%)” value [6] was 4%. For the same compound, the “Total Cell Count” value [6] was 396 and 246.

Cc1cc(C(C#N)c2ccc(Cl)cc2)c(Cl)cc1NC(=O)c1cc(I)cc(I)c1O (configuration not stated) [CLOSANTEL] was tested, and the “Population Apoptotic (%)” value [1] was 40% and 50%, the “Population Fragmented Nuclei (%)” value [1] was 1.13% and 2.08% and the “Population Healthy Nuclei (%)” value [1] was 90.4% and 86.81%. For the same compound, the “Population Hoechst High Intensity Objects (%)” value [1] was 0.19% and 0%, the “Population Membrane Permeable-Phenotype (%)” value [1] was 0.62% and 4.8% and the “Population Mitochondria Different-Phenotype (%)” value [1] was 0.42% and 3.2%. The “Population Mitotic Cells (%)” value [1] was 60% and 50%, the “Population Normal (%)” value [1] was 99.81% and 100% and the “Population Pyknosed Nuclei (%)” value [1] was 8.47% and 11.11%. The “Population Tubulin-Different-Phenotype (%)” value [1] was 1.46% and 0.8%, the “Population Apoptotic (%)” value [2] was 37.5% and 50% and the “Population Fragmented Nuclei (%)” value [2] was 1.14% and 4.88%. For the same compound, the “Population Healthy Nuclei (%)” value [2] was 93.39% and 81.71%, the “Population Hoechst High Intensity Objects (%)” value [2] was 0% and the “Population Membrane Permeable-Phenotype (%)” value [2] was 0.98% and 2.99%. For the same compound, the “Population Mitochondria Different-Phenotype (%)” value [2] was 0.49% and 8.96%, the “Population Mitotic Cells (%)” value [2] was 62.5% and 50% and the “Population Normal (%)” value [2] was 100%. For the same compound, the “Population Pyknosed Nuclei (%)” value [2] was 5.47% and 13.41%, the “Population Tubulin-Different-Phenotype (%)” value [2] was 0.73% and 2.24% and the “Total Cell Count” value [2] was 439 and 164. The “Population Apoptotic (%)” value [3] was 40% and 43.75%, the “Population Fragmented Nuclei (%)” value [3] was 1.65% and 4.19% and the “Population Healthy Nuclei (%)” value [3] was 90.1% and 86.23%. The “Population Hoechst High Intensity Objects (%)” value [3] was 0%, the “Population Membrane Permeable-Phenotype (%)” value [3] was 0.61% and 5.56% and the “Population Mitochondria Different-Phenotype (%)” value [3] was 0.46% and 6.25%. The “Population Mitotic Cells (%)” value [3] was 60% and 56.25%, the “Population Normal (%)” value [3] was 100% and the “Population Pyknosed Nuclei (%)” value [3] was 8.25% and 9.58%. The “Population Tubulin-Different-Phenotype (%)” value [3] was 0.46% and 1.39%, the “Population Apoptotic (%)” value [4] was 33.33% and 40% and the “Population Fragmented Nuclei (%)” value [4] was 1.76% and 4.91%. For the same compound, the “Population Healthy Nuclei (%)” value [4] was 88.75% and 83.93%, the “Population Hoechst High Intensity Objects (%)” value [4] was 0% and the “Population Membrane Permeable-Phenotype (%)” value [4] was 0% and 2.66%. The “Population Mitochondria Different-Phenotype (%)” value [4] was 0% and 4.26%, the “Population Mitotic Cells (%)” value [4] was 66.67% and 60% and the “Population Normal (%)” value [4] was 100%. For the same compound, the “Population Pyknosed Nuclei (%)” value [4] was 9.49% and 11.16%, the “Population Tubulin-Different-Phenotype (%)” value [4] was 0.4% and 1.06% and the “Total Cell Count” value [4] was 569 and 224. For the same compound, the “Population Apoptotic (%)” value [5] was 45.67% and 45.95%, the “Population Fragmented Nuclei (%)” value [5] was 3.15% and 4.35% and the “Population Healthy Nuclei (%)” value [5] was 87.31% and 83.28%. The “Population Hoechst High Intensity Objects (%)” value [5] was 0%, the “Population Membrane Permeable-Phenotype (%)” value [5] was 0.6% and 2.01% and the “Population Mitochondria Different-Phenotype (%)” value [5] was 0% and 6.02%. The “Population Mitotic Cells (%)” value [5] was 54.33% and 54.05%, the “Population Normal (%)” value [5] was 100% and the “Population Pyknosed Nuclei (%)” value [5] was 9.53% and 12.37%. For the same compound, the “Population Tubulin-Different-Phenotype (%)” value [5] was 0.77% and 0%, the “Population Apoptotic (%)” value [6] was 36.05% and 34.09% and the “Population Fragmented Nuclei (%)” value [6] was 2.74% and 3.02%. For the same compound, the “Population Healthy Nuclei (%)” value [6] was 89.14% and 85.93%, the “Population Hoechst High Intensity Objects (%)” value [6] was 0.09% and 0% and the “Population Membrane Permeable-Phenotype (%)” value [6] was 0.42% and 1.17%. For the same compound, the “Population Mitochondria Different-Phenotype (%)” value [6] was 0.11% and 4.97%, the “Population Mitotic Cells (%)” value [6] was 63.95% and 65.91% and the “Population Normal (%)” value [6] was 99.91% and 100%. For the same compound, the “Population Pyknosed Nuclei (%)” value [6] was 8.12% and 11.06%, the “Population Tubulin-Different-Phenotype (%)” value [6] was 0.32% and 0.88% and the “Total Cell Count” value [6] was 1060 and 398.

— ChEMBL document CHEMBL5724801, “EUbOPEN Chemogenomics Library - Multiplex” (2024)
